Test results: ChEMBL document CHEMBL1135918, “Gold(III) complexes with bipyridyl ligands: solution chemistry, cytotoxicity, and DNA binding properties” (J Med Chem, 2002)
Each block holds one molecule with its values, some of them ahead of it.

Tests used:
Type in all cases: functional, cell-based
A2780 [1] = assay: Inhibitory effect of Gold(III) complex, [Au(bipy-H)(OH)]-[PF6] on growth of cisplatin-resistant A2780/R human tumor cell lines
Outline: (§1)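 Human ovarian carcinoma cells (A2780/S; A2780/R derived from it by repeated 1 h weekly exposure to 50 µM; SKOV3) grown exponentially in RPMI1640 with 10% FCS and antibiotics at 37 °C, 5% CO2. Drugs dissolved in sterile bidistilled water, 72 h exposure, growth measured by sulforhodamine B assay. IC50 is the concentration inhibiting growth by 50% versus control.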

CCRF-CEM [2] = assay: Inhibitory effect of Gold(III) complex, [Au(bipy-H)(OH)]-[PF6] on growth of cisplatin-resistant CCRF-CEM/R human tumor cell lines
Outline: (§2)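 Human T-lymphoblastoid leukemia CCRF-CEM/S cells, and CCRF-CEM/R cells selected by continuous exposure to rising cisplatin and kept in 10 µM cisplatin. Exponentially growing cells in RPMI1640 with 10% FCS and antibiotics at 37 °C, 5% CO2. Water-dissolved drugs applied for 72 h, growth read by Coulter counter cell counting. IC50 is 50% growth inhibition versus control.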

SK-OV-3 [3] = assay: Inhibitory effect of Gold(III) complex, [Au(bipy-H)(OH)]-[PF6] on growth of cisplatin-resistant SKOV3 human tumor cell lines; outline: as §1
A2780 [4] = assay: Inhibitory effect of Gold(III) complex, [Au(bipy-H)(OH)]-[PF6] on growth of cisplatin-sensitive A2780/S human tumor cell lines; outline: as §1
CCRF-CEM [5] = assay: Inhibitory effect of Gold(III) complex, [Au(bipy-H)(OH)]-[PF6] on growth of cisplatin-sensitive CCRF-CEM/S human tumor cell lines; outline: as §2
CCRF-CEM [6] = assay: Inhibitory effect of Gold(III) complex, 2,2' bipy on growth of cisplatin-resistant CCRF-CEM/R human tumor cell lines; outline: as §2
A2780 [7] = assay: Inhibitory effect of Gold(III) complex, 2,2' bipy on growth of cisplatin-resistant A2780/R human tumor cell lines; outline: as §1
CCRF-CEM [8] = assay: Inhibitory effect of Gold(III) complex, 2,2' bipy on growth of cisplatin-sensitive CCRF-CEM/S human tumor cell lines; outline: as §2
A2780 [9] = assay: Inhibitory effect of Gold(III) complex, 2,2' bipy on growth of cisplatin-sensitive A2780/S human tumor cell lines; outline: as §1
SK-OV-3 [10] = assay: Inhibitory effect of Gold(III) complex, 2,2' bipy on growth of cisplatin-resistant SKOV3 human tumor cell lines; outline: as §1
CCRF-CEM [11] = assay: Inhibitory effect of Gold(III) complex, CDDP on growth of cisplatin-sensitive CCRF-CEM/S human tumor cell lines; outline: as §2
A2780 [12] = assay: Inhibitory effect of Gold(III) complex, CDDP on growth of cisplatin-resistant A2780/R human tumor cell lines; outline: as §1
SK-OV-3 [13] = assay: Inhibitory effect of Gold(III) complex, CDDP on growth of cisplatin-resistant SKOV3 human tumor cell lines; outline: as §1
A2780 [14] = assay: Inhibitory effect of Gold(III) complex, CDDP on growth of cisplatin-sensitive A2780/S human tumor cell lines; outline: as §1
CCRF-CEM [15] = assay: Inhibitory effect of Gold(III) complex, CDDP on growth of cisplatin-resistant CCRF-CEM/R human tumor cell lines; outline: as §2
A2780 [16] = assay: Inhibitory effect of Gold(III) complex, [Au(bipy)-(OH)2]-[PF6] on growth of cisplatin-resistant A2780/R human tumor cell lines; outline: as §1
SK-OV-3 [17] = assay: Inhibitory effect of Gold(III) complex, [Au(bipy)-(OH)2]-[PF6] on growth of cisplatin-resistant SKOV3 human tumor cell lines; outline: as §1
A2780 [18] = assay: Inhibitory effect of Gold(III) complex, [Au(bipy)-(OH)2]-[PF6] on growth of cisplatin-sensitive A2780/S human tumor cell lines; outline: as §1
CCRF-CEM [19] = assay: Inhibitory effect of Gold(III) complex, [Au(bipy)-(OH)2]-[PF6] on growth of cisplatin-resistant CCRF-CEM/R human tumor cell lines; outline: as §2
CCRF-CEM [20] = assay: Inhibitory effect of Gold(III) complex, [Au(bipy)-(OH)2]-[PF6] on growth of cisplatin-sensitive CCRF-CEM/S human tumor cell lines; outline: as §2

IC50 (A2780 [1]): 8.2 µM
IC50 (CCRF-CEM [2]): 51.2 µM
IC50 (SK-OV-3 [3]): 13.3 µM
IC50 (A2780 [4]): 3.3 µM
IC50 (CCRF-CEM [5]): 11.9 µM
Molecule: 8,8-dimethyl-8,12b-dihydro-7b,12c-diazoniabenzo[a]aceanthrylen-12b-ol(gold(III)complex) with Phosphorous hexa fluoride

IC50 (CCRF-CEM [6]): 61.7 µM
IC50 (A2780 [7]): 44.8 µM
IC50 (CCRF-CEM [8]): 51.9 µM
IC50 (A2780 [9]): > 20 µM
IC50 (SK-OV-3 [10]): 41.3 µM
Molecule: c1ccc(-c2ccccn2)nc1 [DIPYRIDYL]

IC50 (CCRF-CEM [11]): 1 µM
IC50 (A2780 [12]): 15.3 µM
IC50 (SK-OV-3 [13]): 21.6 µM
IC50 (A2780 [14]): 1.3 µM
IC50 (CCRF-CEM [15]): 14.1 µM
Molecule: CISPLATIN

IC50 (A2780 [16]): 24.1 µM
IC50 (SK-OV-3 [17]): 34.4 µM
IC50 (A2780 [18]): 8.8 µM
IC50 (CCRF-CEM [19]): 58.6 µM
IC50 (CCRF-CEM [20]): 52.9 µM
Molecule: pyrido[1',2':3,4]imidazo[1,5-a]pyridinediium-6,6-diol(gold(III)complex) with Phosphorous hexa fluoride
